Legend:
SREBP-1c maturation = test: Immunoblot of precursor and mature SREBP-1c in HepG2 cells; assay type: cell-based, human
Outline: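 HepG2 cells expressing GFP or 3xFlag-tagged precursor SREBP-1a or SREBP-1c were treated with test compound (30 and 50 μM), then 100 nM insulin for 6 h. Whole-cell lysate and nuclear extract were immunoblotted for precursor and mature SREBP-1c, and the mature:precursor ratio was determined.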

casein kinase 2α = test: In vitro protein kinase activity assay, casein kinase 2α; assay type: biochemical, human; details: PASK vs casein kinase 2α2
HFrD-fed rats = test: High-fructose diet Sprague-Dawley rats, oral dosing once/day for 90 days; assay type: in vivo, rat
[1] = system: SREBP-1 maturation in liver; test: High-fat and high-fructose diet rats, liver SREBP-1 maturation immunoblot; assay type: in vivo, rat; details: 10, 30 and 100 mg/kg; treated for the last 3 weeks of 18 weeks diet
Outline: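 Rats were fed a high-fat plus high-fructose diet for 18 weeks and dosed once daily by oral gavage with vehicle or test compound over the final 3 weeks. Vehicle was 0.5% methylcellulose, 0.025% Tween-80 in water, with compound ground to a suspension. Animals were fasted 24 h and refed 12 h. Whole liver lysate and nuclear extract were immunoblotted for precursor and mature SREBP-1 plus control proteins.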

[2] = system: high-fructose diet (HFrD) fed rats; test: High-fructose diet Sprague-Dawley rats, oral dosing once/day for one week; assay type: in vivo
SREBP = test: SRE-driven luciferase; assay type: cell-based, human; details: for concentrations giving a significant reduction in SREBP activity: HepG2, SRE-Luc, 100nM insulin 6 h; for effects on cell morphology or growth rate: HepG2 cells, concentrations of the SRE-Luc experiment
Outline: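 Transfection of HepG2 cells used Lipofectamine LTX, with pSRE-Luc plus CMV-driven Renilla luciferase. Cells were serum-starved overnight with vehicle or graded concentrations of test compound, then stimulated with 100 nM insulin for 6 h. Firefly and Renilla luciferase were read by dual-reporter assay. Data were normalised to vehicle-treated samples; n=3, mean ± SD.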

[3] = system: Akt and S6K phosphorylation; test: Immunoblot of Akt and S6K phosphorylation in response to insulin in HepG2 cells; assay type: cell-based, human
Outline: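 HepG2 cells received vehicle or graded concentrations of test compound, then 100 nM insulin for 6 h. Cell lysates were immunoblotted for phosphorylation state and abundance of Akt and S6K.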

[4] = In vivo pharmacologic and pharmacokinetic properties
50 other protein kinases = test: In vitro specificity panel of 50 other protein kinases; assay type: biochemical, human; details: 100μM
PASK = PASK (Homo sapiens, UniProt Q96RG2); test: In vitro protein kinase activity assay, purified PASK; assay type: biochemical; details: 100μM
PASK, sequence (Q96RG2 whole entry): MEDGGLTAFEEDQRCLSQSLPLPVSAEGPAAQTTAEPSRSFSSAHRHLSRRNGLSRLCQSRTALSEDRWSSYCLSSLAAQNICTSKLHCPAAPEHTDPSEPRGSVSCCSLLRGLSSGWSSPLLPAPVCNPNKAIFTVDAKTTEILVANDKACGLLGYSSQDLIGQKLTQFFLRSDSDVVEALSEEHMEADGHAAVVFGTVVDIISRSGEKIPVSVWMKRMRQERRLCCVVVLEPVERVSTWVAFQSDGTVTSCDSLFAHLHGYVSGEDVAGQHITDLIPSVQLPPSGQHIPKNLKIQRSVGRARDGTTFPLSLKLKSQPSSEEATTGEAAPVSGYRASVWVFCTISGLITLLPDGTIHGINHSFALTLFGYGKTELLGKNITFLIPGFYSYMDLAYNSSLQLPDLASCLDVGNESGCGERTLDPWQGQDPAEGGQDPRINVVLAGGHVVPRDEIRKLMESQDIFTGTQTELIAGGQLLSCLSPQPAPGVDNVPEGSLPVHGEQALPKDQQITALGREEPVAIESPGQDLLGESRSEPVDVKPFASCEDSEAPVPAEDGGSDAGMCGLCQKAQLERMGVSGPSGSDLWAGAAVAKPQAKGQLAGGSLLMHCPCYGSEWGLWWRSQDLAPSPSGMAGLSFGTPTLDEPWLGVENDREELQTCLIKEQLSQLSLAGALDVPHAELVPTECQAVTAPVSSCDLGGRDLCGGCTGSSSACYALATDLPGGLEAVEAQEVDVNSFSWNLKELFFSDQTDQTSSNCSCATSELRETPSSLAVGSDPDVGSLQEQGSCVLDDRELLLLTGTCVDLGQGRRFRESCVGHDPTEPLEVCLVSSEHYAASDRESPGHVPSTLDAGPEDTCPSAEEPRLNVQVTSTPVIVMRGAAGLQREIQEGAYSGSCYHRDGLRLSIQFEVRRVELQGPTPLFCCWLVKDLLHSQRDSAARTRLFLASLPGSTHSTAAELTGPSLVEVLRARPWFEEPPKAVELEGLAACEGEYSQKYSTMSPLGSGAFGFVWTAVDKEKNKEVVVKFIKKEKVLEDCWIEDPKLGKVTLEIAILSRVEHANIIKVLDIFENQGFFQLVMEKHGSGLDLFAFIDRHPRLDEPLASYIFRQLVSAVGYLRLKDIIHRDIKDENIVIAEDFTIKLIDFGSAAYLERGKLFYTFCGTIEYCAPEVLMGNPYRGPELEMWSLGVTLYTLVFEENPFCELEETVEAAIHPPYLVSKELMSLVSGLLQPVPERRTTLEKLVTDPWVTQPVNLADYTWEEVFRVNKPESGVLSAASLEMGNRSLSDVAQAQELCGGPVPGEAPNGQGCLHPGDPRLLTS
Outline: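 Purified PASK kinase activity measured with vehicle or test compound at the indicated concentrations. Activity is expressed as percent of vehicle-treated activity.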

Rat primary hepatocytes [5] = test: qRT-PCR of SREBP-1c target genes in insulin-stimulated rat primary hepatocytes; assay type: cell-based
Outline: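 Rat primary hepatocytes were isolated, plated, and pre-treated 16 h with DMSO or test compound, then stimulated with insulin or vehicle over a 12 h time course. FASN, GCK and SREBP-1c mRNAs were measured by qRT-PCR, normalised to r36B4, with the vehicle-treated unstimulated group set as 1; n=3, mean ± SEM.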

HepG2 cells = test: 14C-acetate incorporation into lipid; assay type: cell-based, human; details: 10 μM, HepG2, 14C-acetate
Outline: (§1)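 HepG2 cells or rat primary hepatocytes were pre-treated overnight in serum-free medium with vehicle or 10 μM test compound. They then got fresh medium with vehicle or […] test compound plus 100 nM insulin for 6 h, labelled with 10 μCi/ml [1-14C]-acetate for the last 4 h. Lysis was in 0.5% Triton X-100, lipids were extracted with chloroform:methanol 2:1, and the organic phase was scintillation-counted. Counts were normalised to lysate protein; n=3, mean ± SD.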

Rat primary hepatocytes [6] = test: 14C-acetate incorporation into lipids in rat primary hepatocytes; assay type: cell-based
Outline: as §1

adipose tissue = details: accompanied by decreased expression of SREBP-1; ref Pereira et al., 2013; cited from earlier work

SMILES: CC(C)N(C)c1nc2cc(C(=O)O)ccc2nc1-c1ccc(F)cc1 [BioE-1115]
- SREBP-1c maturation (mature:precursor SREBP-1c ratio) (SREBP-1c maturation; 30 and 50μM): suppressed
- fold more potent as an inhibitor of PASK than of casein kinase 2α2 (casein kinase 2α): roughly 2500 fold
- hepatic Fasn and Acc1 expression (HFrD-fed rats; 3 mg/kg, 90 days): significantly suppressed
- hepatic Fasn and Acc1 expression (HFrD-fed rats; 10, 30 and 100 mg/kg, 90 days): restored to that in normal chow fed animals
- serum glucose levels as measured by glycated hemoglobin (HbA1c) (HFrD-fed rats; 90-day study): decreased
- expression of SREBP-1c or its target genes in abdominal fat (HFrD-fed rats; 90 days): no significant differences
- expression of SREBP-1c or its target genes in gastrocnemius muscle (HFrD-fed rats; 90 days): no significant differences
- body weight (HFrD-fed rats; after 51 days of dosing): no drug-dependent difference
- body weight (HFrD-fed rats; after 90 days of dosing): no drug-dependent difference
- serum triglycerides (HFrD-fed rats; after 90 days of treatment): significant dose-responsive decrease
- overt toxicity upon extended treatment (HFrD-fed rats; doses 10–30 fold higher than those required for significant effects on lipogenic gene expression and serum triglycerides): no overt toxicity
- serum triglycerides (HFrD-fed rats; interim timepoint of 45 days): significant dose-responsive decrease
- SREBP-1 maturation in liver [1]: suppressed
- hepatic expression of SREBP-1c target genes ([2]; 1 or 3 mg/kg oral once/day, one week): no difference from vehicle-treated rats
- hepatic expression of Gpat1, Fasn and all other SREBP-1c target genes analyzed ([2]; 10, 30 and 100 mg/kg oral once/day, one week): dose-dependent suppression
- HOMA-IR ([2]; calculated measure of insulin resistance): decreased in a dose-dependent manner
- hepatic SREBP-1c and SREBP-1a mRNA ([2]; highest doses): modestly decreased
- body weight ([2]; oral once/day, one week): Neither dose of BioE-1115 caused a significant change
- hepatic TAG ([2]; oral once/day, one week): decrease
- hepatic expression of HMG-CoA synthase 1 and SREBP-2 ([2]; oral once/day, one week): induced in a dose-dependent manner
- liver weight ([2]; oral once/day, one week): Neither dose of BioE-1115 caused a significant change
- serum TAG ([2]; oral once/day, one week): decreased in a dose-dependent manner
- serum cholesterol ([2]; oral once/day, one week): basically unaffected
- serum glucose ([2]; oral once/day, one week): significant decrease
- serum insulin levels ([2]; oral once/day, one week): slightly lower
- concentrations giving a significant reduction in SREBP activity (SREBP): above 10 μM
- effects on cell morphology or growth rate (SREBP): without any observable effects
- phosphorylation of Akt or S6K in response to insulin [3]: neither compound impaired
- in vivo pharmacologic and pharmacokinetic properties relative to BioE-1197 [4]: more favorable

SMILES: C[C@H]1CCCN1c1nc2cc(C(=O)O)ccc2nc1-c1ccc(F)cc1 [BioE-1197]
- activity of the majority of the 50 kinases (50 other protein kinases): either unaffected or only modestly inhibited
- number of other kinases substantially inhibited (50 other protein kinases; of 50 kinases other than PASK): 8
- PASK activity at extremely high concentration (PASK): essentially completely inactivated
- suppression of SREBP-1c maturation compared with BioE-1428 (SREBP-1c maturation; quantified over five independent experiments): significantly more efficacious
- mRNA encoding SREBP-1c (Rat primary hepatocytes [5]; basal and insulin-stimulated conditions): significant decrease
- insulin-induced increase in FASN and GCK mRNAs (Rat primary hepatocytes [5]; pre-treated 16 h, insulin over 12 h timecourse): either blunted or abolished
- decrease in 14C incorporation into lipids (HepG2 cells): ~ 60%
- hepatic expression of the gene encoding HMG-CoA reductase ([2]; oral once/day, one week): significantly decreased
- concentrations giving a significant reduction in SREBP activity (SREBP): > 3 µM
- effects on cell morphology or growth rate (SREBP): without any observable effects
- phosphorylation of Akt or S6K in response to insulin [3]: neither compound impaired
- insulin-induced increase in lipogenesis (14C-acetate incorporation into lipids) (Rat primary hepatocytes [6]): completely abolished

SMILES: CO[C@H]1C[C@@H]2CC[C@@H](C)[C@@](O)(O2)C(=O)C(=O)N2CCCC[C@H]2C(=O)O[C@H]([C@H](C)C[C@@H]2CC[C@@H](O)[C@H](OC)C2)CC(=O)[C@H](C)/C=C(\C)[C@@H](O)[C@@H](OC)C(=O)[C@H](C)C[C@H](C)/C=C/C=C/C=C/1C [rapamycin]
- lipogenesis in adipose tissue (adipose tissue): decreased lipogenesis

Source: paper PMC4112965 (Cell reports, 2014)
